This is an account of results in ChEMBL document CHEMBL1138430, “Novel tetrahydroisoquinolines are histamine H3 antagonists and serotonin reuptake inhibitors” (Bioorg Med Chem Lett, 2007).

The structures appear in SMILES notation.

Data set [1] addresses T1, Histamine H3 receptor (Homo sapiens, UniProt Q9Y5N1). As to the kind of experiment: Antagonist activity at human histamine H3 receptor. The format is functional. The following applies: read-out: pA2 (converted).
Data set [2] in a line: (§1) Half life in po and iv dosed rat. The format is ADME, organism-based. The following applies: in vivo.
Data set [3] can be described thus: (§2) Volume of distribution at steady state in po and iv dosed rat. The format is ADME, organism-based. The following applies: in vivo, read-out: Vdss.
A short description of data set [4]: (§3) Bioavailability in po dosed rat. The format is ADME, organism-based. The following applies: in vivo.
Data set [5] addresses Sodium-dependent serotonin transporter (Rattus norvegicus, UniProt P31652). As to the kind of experiment: Binding affinity at rat SERT.
For data set [6], the target named is Sodium-dependent serotonin transporter (Homo sapiens, UniProt P31645). As to the kind of experiment: Binding affinity at human SERT.
Sequence of Sodium-dependent serotonin transporter (Homo sapiens, UniProt P31645) (P31645 whole entry): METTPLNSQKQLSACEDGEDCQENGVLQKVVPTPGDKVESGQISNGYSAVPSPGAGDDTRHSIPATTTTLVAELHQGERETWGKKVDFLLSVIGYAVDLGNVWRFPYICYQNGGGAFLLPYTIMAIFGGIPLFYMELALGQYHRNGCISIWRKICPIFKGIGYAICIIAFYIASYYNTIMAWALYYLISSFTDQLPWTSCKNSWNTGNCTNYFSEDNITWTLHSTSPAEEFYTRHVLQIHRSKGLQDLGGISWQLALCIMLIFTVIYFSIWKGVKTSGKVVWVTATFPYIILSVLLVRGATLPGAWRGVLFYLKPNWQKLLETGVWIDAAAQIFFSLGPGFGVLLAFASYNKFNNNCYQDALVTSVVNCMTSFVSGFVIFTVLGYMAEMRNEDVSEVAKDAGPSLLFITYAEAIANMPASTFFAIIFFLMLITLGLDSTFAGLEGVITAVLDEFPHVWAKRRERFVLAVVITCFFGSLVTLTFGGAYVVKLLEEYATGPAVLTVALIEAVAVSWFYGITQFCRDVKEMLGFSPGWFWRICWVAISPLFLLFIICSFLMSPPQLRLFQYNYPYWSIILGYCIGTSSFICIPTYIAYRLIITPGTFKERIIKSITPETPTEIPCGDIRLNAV
A short description of data set [7]: Plasma clearance in po and iv dosed rat. It counts as ADME, organism-based.
For data set [8], the target named is T1, Histamine H3 receptor. As to the kind of experiment: Binding affinity at human histamine H3 receptor.
The subject of data set [9] is Rattus norvegicus. The data set is described as §1. Particulars: in vivo; call rule not given here. It counts as ADME, organism-based.
Data set [10] relates to Rattus norvegicus. The data set is described as §2. The following applies: in vivo. It counts as ADME, organism-based.
Data set [11] in a line: Cmax in rat brain at 10 mg/kg, po. It counts as ADME, organism-based. Also on record: dose 10 mg/kg, route oral.
The subject of data set [12] is Rattus norvegicus. The data set is described as §3. It counts as ADME, organism-based. The following applies: in vivo.
The test system of data set [13] is Voltage-gated potassium channel. As to the kind of experiment: Binding affinity for potassium channel at 1 uM. It counts as protein assay. The following applies: human.
Data set [14] deals with Sodium-dependent dopamine transporter (Homo sapiens, UniProt Q01959). As to the kind of experiment: Inhibition of [3H]WIN-uptake in human DAT expressed in CHO cells. The format is cell-based. The method, boiled down:
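Human DAT expressed in CHO cells; membranes were incubated on ice for 2 h with 10.9 nM [3H]-WIN 35,428, then harvested by rapid filtration. Nonspecific binding was defined with GBR-12909. Ki values are means of at least three experiments run in triplicate, with SEM.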

The target of data set [15] is Sodium-dependent noradrenaline transporter (Homo sapiens, UniProt P23975). As to the kind of experiment: Inhibition of [3H]nisoxetine uptake in human NET expressed in MDCK cells. The format is cell-based.
Sequence of Sodium-dependent noradrenaline transporter (P23975 whole entry): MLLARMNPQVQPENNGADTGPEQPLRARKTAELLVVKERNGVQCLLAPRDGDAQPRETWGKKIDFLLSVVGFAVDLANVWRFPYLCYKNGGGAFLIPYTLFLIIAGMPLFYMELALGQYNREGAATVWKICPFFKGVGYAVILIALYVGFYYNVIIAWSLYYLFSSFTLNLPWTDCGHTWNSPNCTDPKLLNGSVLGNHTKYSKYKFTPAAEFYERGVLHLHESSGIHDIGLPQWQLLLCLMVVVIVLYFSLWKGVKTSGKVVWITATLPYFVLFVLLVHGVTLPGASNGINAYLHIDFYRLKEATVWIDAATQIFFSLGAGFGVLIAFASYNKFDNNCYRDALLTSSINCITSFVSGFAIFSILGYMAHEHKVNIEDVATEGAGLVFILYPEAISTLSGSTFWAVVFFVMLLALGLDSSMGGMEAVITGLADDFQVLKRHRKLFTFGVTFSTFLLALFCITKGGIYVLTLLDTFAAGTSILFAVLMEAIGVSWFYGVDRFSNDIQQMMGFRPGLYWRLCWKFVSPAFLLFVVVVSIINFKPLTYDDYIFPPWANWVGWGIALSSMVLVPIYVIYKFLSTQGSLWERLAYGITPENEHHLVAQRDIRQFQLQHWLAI
The test system of data set [16] is Brain. As to the kind of experiment: Drug level in rat brain at 0.1 mg/kg. It counts as ADME, organism-based. Also noted: dose 0.1 mg/kg. Particulars: in vivo, read-out: Drug uptake.
The subject of data set [17] is Voltage-gated calcium channel. As to the kind of experiment: Binding affinity for calcium channel at 1 uM. The format is protein-complex assay. The following applies: human.
Data set [18] is filed under the species Rattus norvegicus. As to the kind of experiment: Ex vivo receptor occupancy at SERT in rat. The format is functional.
The species named for data set [19] is Rattus norvegicus. As to the kind of experiment: Ex vivo receptor occupancy at histamine H3 receptor in rat. The format is functional.

Sequence of Sodium-dependent serotonin transporter (Rattus norvegicus, UniProt P31652) (P31652 whole entry): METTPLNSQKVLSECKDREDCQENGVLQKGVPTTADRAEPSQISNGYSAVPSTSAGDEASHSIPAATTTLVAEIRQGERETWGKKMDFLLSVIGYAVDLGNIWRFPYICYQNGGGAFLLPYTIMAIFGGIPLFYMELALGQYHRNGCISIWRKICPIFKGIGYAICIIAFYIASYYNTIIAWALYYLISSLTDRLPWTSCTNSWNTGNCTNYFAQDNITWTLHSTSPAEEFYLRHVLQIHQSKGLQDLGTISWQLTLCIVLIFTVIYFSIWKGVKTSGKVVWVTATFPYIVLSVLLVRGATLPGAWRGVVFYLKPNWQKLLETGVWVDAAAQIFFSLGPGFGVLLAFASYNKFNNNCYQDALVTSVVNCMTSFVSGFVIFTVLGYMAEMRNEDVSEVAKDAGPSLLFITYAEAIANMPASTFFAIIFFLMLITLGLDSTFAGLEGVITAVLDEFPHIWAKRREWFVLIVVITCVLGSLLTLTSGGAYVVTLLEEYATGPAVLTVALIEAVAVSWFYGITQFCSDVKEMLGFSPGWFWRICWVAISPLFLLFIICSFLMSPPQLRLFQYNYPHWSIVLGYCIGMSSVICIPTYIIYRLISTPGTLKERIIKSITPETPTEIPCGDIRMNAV
T1 sequence (Q9Y5N1 whole entry): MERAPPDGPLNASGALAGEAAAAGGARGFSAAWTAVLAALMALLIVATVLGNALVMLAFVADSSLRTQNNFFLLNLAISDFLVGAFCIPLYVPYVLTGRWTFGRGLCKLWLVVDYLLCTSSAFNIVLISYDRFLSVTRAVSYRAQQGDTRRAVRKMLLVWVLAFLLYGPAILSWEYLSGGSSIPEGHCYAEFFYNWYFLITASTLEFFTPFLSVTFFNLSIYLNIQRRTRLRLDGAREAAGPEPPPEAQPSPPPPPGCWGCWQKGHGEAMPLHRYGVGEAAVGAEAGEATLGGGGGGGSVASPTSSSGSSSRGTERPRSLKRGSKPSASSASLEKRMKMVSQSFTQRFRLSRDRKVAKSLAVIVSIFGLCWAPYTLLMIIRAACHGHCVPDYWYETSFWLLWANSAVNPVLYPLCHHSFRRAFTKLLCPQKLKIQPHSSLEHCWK
Sequence of Sodium-dependent dopamine transporter (Q01959 whole entry): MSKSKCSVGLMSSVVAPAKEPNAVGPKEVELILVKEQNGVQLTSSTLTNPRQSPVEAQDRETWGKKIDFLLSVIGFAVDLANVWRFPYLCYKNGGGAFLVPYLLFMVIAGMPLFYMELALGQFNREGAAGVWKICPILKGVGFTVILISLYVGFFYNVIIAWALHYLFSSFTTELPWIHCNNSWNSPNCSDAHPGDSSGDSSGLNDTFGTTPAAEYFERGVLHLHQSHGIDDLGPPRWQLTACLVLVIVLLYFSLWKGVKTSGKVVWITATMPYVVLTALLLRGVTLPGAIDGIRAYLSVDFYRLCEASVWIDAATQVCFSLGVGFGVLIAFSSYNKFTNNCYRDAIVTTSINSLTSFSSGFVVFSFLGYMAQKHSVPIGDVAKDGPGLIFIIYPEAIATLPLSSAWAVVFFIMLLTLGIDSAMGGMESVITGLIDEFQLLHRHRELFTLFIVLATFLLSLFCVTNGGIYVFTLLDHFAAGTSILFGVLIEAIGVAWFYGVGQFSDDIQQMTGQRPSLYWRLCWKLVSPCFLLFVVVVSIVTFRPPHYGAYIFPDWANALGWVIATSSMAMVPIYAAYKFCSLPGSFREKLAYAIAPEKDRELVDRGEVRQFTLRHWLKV

Regarding `COc1ccc(C2CN(C)Cc3cc(OCCCN4CCOCC4)ccc32)cc1` (stereo unspecified), in data set [1], the Kb was 2.29 nM.
The compound `CCOc1ccc(C2CN(C)Cc3cc(OCCCN4CCC(F)CC4)ccc32)cc1` (stereo unspecified) had a half-life in data set [2] of 10.3 h. The Vd in data set [3] came out at 15.5 L/kg. The compound further yielded a bioavailability in data set [4] of 11%. The results for the Ki in data set [5], in data set [6] and in [8] were 2.7 nM, 4.7 nM and 7.3 nM, respectively. The clearance in [7] stood at 29.9 mL/min/kg.
Take `COc1ccc(C2CN(C)Cc3cc(OCCCN4CCC(F)CC4)ccc32)cc1Cl` (stereo unspecified): the Ki in data set [5] came out at 5.3 nM; in data set [6] it was 5.7 nM; in data set [8], 9.7 nM. Moreover, the Kb in data set [1] was 6.17 nM.
Take `CN1Cc2cc(OCCCN3CCC(F)CC3)ccc2C(c2ccc(Cl)cc2)C1` (stereo unspecified): the Ki in data set [5] was 16 nM; in data set [8], 8.3 nM.
For the compound `CN1Cc2cc(OCCCN3CCC(F)CC3)ccc2C(c2ccccc2Cl)C1` (stereo unspecified), the inhibition constant (Ki) in [5] worked out at 17 nM; in [6], 18 nM; in data set [8], 5.6 nM.
On to `CN1Cc2cc(OCCCN3CCC(F)CC3)ccc2C(c2ccc(Cl)c(Cl)c2)C1` (stereo unspecified), for which the inhibitory constant (Ki) turned out to be 8.3 nM in [5], 21 nM in [6] and 31 nM in data set [8]. Also, the Kb in data set [1] is 33.1 nM.
Turning to `CN1Cc2cc(OCCCN3CCC(F)CC3)ccc2C(c2cc(Cl)ccc2Cl)C1` (stereo unspecified), the results for the inhibitory constant (Ki) in data set [5], in [6] and in data set [8] were 120 nM, 107 nM and 9.3 nM, respectively. In data set [1], the Kb is 4.57 nM.
Regarding `CN1Cc2cc(OCCCN3CCC(F)CC3)ccc2C(c2ccc(C(F)(F)F)cc2)C1` (stereo unspecified), the Ki in [5] stood at 14 nM; in data set [6], 8.6 nM; in [8], 18 nM.
For the compound `CN1Cc2cc(OCCCN3CCC(F)CC3)ccc2C(c2cccc(C(F)(F)F)c2)C1` (stereo unspecified), the inhibitory constant (Ki) in [5] was determined as 30 nM; in data set [6], 15 nM; in data set [8], 11 nM.
For the compound `CN1Cc2cc(OCCCN3CCC(F)CC3)ccc2C(c2ccc(C#N)cc2)C1` (stereo unspecified), the Ki in data set [5] turned out to be 7.8 nM; in data set [6] it was 16 nM; in data set [8], 3.5 nM. Further, the Kb in data set [1] was 1.41 nM.
Regarding `Cc1ccc(C2CN(C)Cc3cc(OCCCN4CCC(F)CC4)ccc32)cc1` (stereo unspecified), the inhibition constant Ki turned out to be 4.4 nM in [5], 13 nM in data set [6] and 8.3 nM in data set [8].
Consider `CN1Cc2cc(OCCCN3CCC(F)CC3)ccc2C(c2ccc(SC(F)(F)F)cc2)C1` (stereo unspecified), for which the figures for the Ki in [5], in data set [6] and in data set [8] were 36 nM, 34 nM and 46 nM, respectively.
In the case of `CN1Cc2cc(OCCCN3CCC(F)CC3)ccc2C(c2ccc(OC(F)F)cc2)C1` (stereo unspecified), the Ki was found to be 4.3 nM in [6] and 10 nM in [8]. Further, the Kb in [1] is 4.37 nM.
Turning to `COc1ccc([C@H]2CN(C)Cc3cc(OCCCN4CCOC[C@@H]4C)ccc32)cc1`, in [1], the Kb was 2.95 nM. This compound also displayed a Ki in [8] of 6.9 nM.
Regarding `CN1Cc2cc(OCCCN3CCC(F)CC3)ccc2C(c2ccc(S(C)(=O)=O)cc2)C1` (stereo unspecified), the Ki in data set [5] stood at 22 nM; in [6], 135 nM.
For the compound `CN1Cc2cc(OCCCN3CCC(F)CC3)ccc2C(c2ccccc2)C1` (stereo unspecified), the inhibition constant (Ki) is 46 nM in data set [6] and 3.3 nM in [8]. The Kb in data set [1] is 0.724 nM.
For `COc1cccc(C2CN(C)Cc3cc(OCCCN4CCC(F)CC4)ccc32)c1` (stereo unspecified), the values for the Ki in data set [5], in data set [6] and in [8] were 4.3 nM, 4.3 nM and 2 nM, respectively. The Kb in data set [1] is 0.851 nM.
Compound `CN1Cc2cc(OCCCN3CCC(F)CC3)ccc2C(c2cccc(Cl)c2)C1` (stereo unspecified) yielded an inhibitory constant (Ki) in data set [6] of 24 nM. Besides, the Kb in [1] was 1.38 nM.
For `COc1ccc(C2CN(C)Cc3cc(OCCCN4CCC(F)CC4)ccc32)cc1` (racemic), the t1/2 in data set [9] was 16 h. The Vdss in data set [10] was 19.9 L/kg. Also, in data set [11], the highest concentration (Cmax) came to 1500 nM. For the same compound, in [12], the F was 6%. Besides, the results for the Ki in [5] and in [6] were 1.7 nM and 2.7 nM, respectively.
Consider `CSc1ccc(C2CN(C)Cc3cc(OCCCN4CCC(F)CC4)ccc32)cc1` (racemic), for which the Activity entry in data set [13] and in data set [17] was “Not Active” each time. This compound also gave a half-life in data set [2] of 9.9 h. Moreover, the Vd in data set [3] was 9.6 L/kg. Also, the highest level in data set [11] (Cmax) was 2400 nM. The Ki in data set [14] came out at 46 nM; in data set [15], 118 nM; in [5] it was 2 nM. Moreover, in [16], the concentration worked out at 130 nM. In addition, the bioavailability in [4] is 21%. The median effective dose (ED50) came out at 0.1 mg/kg in [18] and 0.05 mg/kg in [19]. Also, the clearance in [7] worked out at 18.5 mL/min/kg.
As for `COc1ccc(C2CN(C)Cc3cc(OCCCN4CCC(F)CC4)ccc32)cc1` (single isomer, unassigned; (-)), the inhibition constant Ki came to 4.5 nM in data set [5] and 9.3 nM in [6].
On to `COc1ccc(C2CN(C)Cc3cc(OCCCN4CCC(F)CC4)ccc32)cc1` (stereo in doubt; 12b), for which, in data set [2], the half-life was 13.3 h. In [10], this compound returned a Vdss of 5.1 L/kg. For the same compound, the F in data set [12] amounted to 13%. In data set [7], the clearance is 32.3 mL/min/kg.
Regarding `CSc1ccc(C2CN(C)Cc3cc(OCCCN4CCC(F)CC4)ccc32)cc1` (stereo in doubt; 12o), the inhibitory constant (Ki) is 2.3 nM in data set [5] and 8.8 nM in data set [6].
On to `CSc1ccc(C2CN(C)Cc3cc(OCCCN4CCC(F)CC4)ccc32)cc1` (stereo in doubt; (-)/-12p), for which the Ki in [5] amounted to 5 nM; in [6], 4.2 nM.

Usually half-life stands for how long it takes for the measured level to halve. The low end stands for rapid decline, the high end for slow decline. The term bioavailability denotes dose-corrected exposure relative to a reference, in per cent. A lower bioavailability goes with poor availability. The term Ki denotes the equilibrium dissociation constant of an inhibitor or competing ligand from its target. The term Cmax denotes the maximum level reached in the sampled fluid or tissue. Broadly, the ED50 is the dose that gives a 50% effect, or the effect in half of the subjects. Low readings indicate an effect at a small dose, high ones a need for a large dose.
